# Measurements: ChEMBL document CHEMBL1121372, “Synthesis and antihypertensive activity of 5-amino-2-pyridinecarboxylic acid derivatives” (1980)
# The source made the active and inactive calls. The rule behind the calls is not given here.
# Tests used:
# Rattus norvegicus [1] = assay: The compound was tested for antihypertensive effect in spontaneously hypertensive rat (SHR), expressed as fall in blood pressure (BP) at 100 mg/kg dose given orally; assay type: functional; details: route oral
# Summary of the method: (§1)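 Male SHR, about 16 weeks old, with systolic pressure above 150 mmHg, held in restraint cages. Tail-cuff occlusion was raised to 250 mmHg and then lowered, after 1 h acclimation and at least 3 baseline readings. Dosing was by daily gavage in 3% cornstarch/5% PEG-400/Tween 80 for 2 or 4 days, with 4–6 rats per drug. Readings at 1, 2, 3 and 24 h; peak fall reported.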
# Rattus norvegicus [2] = assay: Antihypertensive effect in spontaneously hypertensive rat (SHR), expressed as fall in blood pressure (BP) at 50 mg/kg dose given orally; assay type: functional; details: route oral; summary of the method: as §1
# Canis familiaris [3] = assay: Antihypertensive activity in unanesthetized renal hypertensive dogs measured as Heart Rate (HR) (beats/min) at 100 mg per kg dose after peroral administration on day 3 p<0.05; assay type: functional, Canis lupus familiaris; details: route oral
# Summary of the method: (§2)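 Renal hypertensive dogs, unanesthetized. Test compound given orally once daily as a solid in a gelatin capsule. Blood pressure was taken at 1.5, 3, 6 and 24 h after each daily dose. Activity is the maximum change in mean blood pressure or heart rate over each daily session. Values are mean ± SE, with significance marked at p < 0.05.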
# Canis familiaris [4] = assay: Antihypertensive activity in unanesthetized renal hypertensive dogs measured as Heart Rate (HR) (beats/min) at 100 mg per kg dose after peroral administration on day1 (p<0.05); assay type: functional, Canis lupus familiaris; details: route oral; summary of the method: as §2
# Canis familiaris [5] = assay: Antihypertensive activity in unanesthetized renal hypertensive dogs measured as Heart Rate (HR) (beats/min) at 100 mg per kg dose after peroral administration on day 2; assay type: functional, Canis lupus familiaris; details: route oral; summary of the method: as §2
# Canis familiaris [6] = assay: Antihypertensive activity in unanesthetized renal hypertensive dogs measured as Heart Rate (HR) (beats/min) at 100 mg per kg dose after peroral administration on day 4; assay type: functional, Canis lupus familiaris; details: route oral; summary of the method: as §2
# Canis familiaris [7] = assay: Antihypertensive activity in unanesthetized renal hypertensive dogs measured as mean Blood Pressure at 100 mg per kg dose after peroral administration on day1; assay type: functional, Canis lupus familiaris; parameters: unit not given beside the values; details: route oral; summary of the method: as §2
# Canis familiaris [8] = assay: Antihypertensive activity in unanesthetized renal hypertensive dogs measured as mean Blood Pressure at 100 mg per kg dose after peroral administration on day 2; assay type: functional, Canis lupus familiaris; details: route oral; summary of the method: as §2
# Canis familiaris [9] = assay: Antihypertensive activity in unanesthetized renal hypertensive dogs measured as mean Blood Pressure at 100 mg per kg dose after peroral administration on day 3; assay type: functional, Canis lupus familiaris; details: route oral; summary of the method: as §2
# Canis familiaris [10] = assay: Antihypertensive activity in unanesthetized renal hypertensive dogs measured as mean Blood Pressure at 100 mg per kg dose after peroral administration on day 4; assay type: functional, Canis lupus familiaris; details: route oral; summary of the method: as §2
# Rattus norvegicus [11] = assay: The compound was tested for antihypertensive effect in spontaneously hypertensive rat (SHR), expressed as fall in blood pressure (BP) at 10 mg/kg dose given orally; assay type: functional; details: route oral
# Rattus norvegicus [12] = assay: The compound was tested for antihypertensive effect in spontaneously hypertensive rat (SHR), expressed as fall in blood pressure (BP) at 25 mg/kg dose given orally; assay type: functional; details: route oral; summary of the method: as §1
# Rattus norvegicus [13] = assay: The compound was tested for antihypertensive effect in spontaneously hypertensive rat (SHR), expressed as fall in blood pressure (BP) at 100 mg/kg dose given orally; Inactive; assay type: functional, organism-based; parameters: dose 100 mg/kg; summary of the method: as §1
# Rattus norvegicus [14] = assay: The compound was tested for antihypertensive effect in spontaneously hypertensive rat (SHR), expressed as fall in blood pressure (BP) at 50 mg/kg dose given orally; Inactive; assay type: functional, organism-based; parameters: dose 50 mg/kg; summary of the method: as §1
# Rattus norvegicus [15] = assay: The compound was tested for antihypertensive effect in spontaneously hypertensive rat (SHR), expressed as fall in blood pressure (BP) at 50 mg/kg dose given orally; (3/3 dead); assay type: functional
# Canis familiaris [16] = assay: Antihypertensive activity in unanesthetized renal hypertensive dogs measured as Heart Rate (HR) (beats/min) at 100 mg per kg dose after peroral administration on day1; assay type: functional, Canis lupus familiaris; details: route oral; summary of the method: as §2
# Canis familiaris [17] = assay: Antihypertensive activity in unanesthetized renal hypertensive dogs measured as Heart Rate (HR) (beats/min) at 100 mg per kg dose after peroral administration on day 3; assay type: functional, Canis lupus familiaris; details: route oral; summary of the method: as §2
# Canis familiaris [18] = assay: Antihypertensive activity in unanesthetized renal hypertensive dogs measured as HeartHeart Rate (HR) (beats/min) at 100 mg per kg dose after peroral administration on day 4 ((p<0.05); assay type: functional, Canis lupus familiaris, Heart; details: route oral; summary of the method: as §2
# Canis familiaris [19] = assay: Antihypertensive activity in unanesthetized renal hypertensive dogs measured as mean Blood Pressure at 100 mg per kg dose after peroral administration on day 3 (p<0.05); assay type: functional, Canis lupus familiaris; details: route oral; summary of the method: as §2
# Canis familiaris [20] = assay: Antihypertensive activity in unanesthetized renal hypertensive dogs measured as mean Blood Pressure at 100 mg per kg dose after peroral administration on day 4 (p<0.05); assay type: functional, Canis lupus familiaris; details: route oral; summary of the method: as §2
# Canis familiaris [21] = assay: Antihypertensive activity in unanesthetized renal hypertensive dogs measured as Heart Rate (HR) (beats/min) at 100 mg per kg dose after peroral administration on day 2 (p<0.05); assay type: functional, Canis lupus familiaris; details: route oral; summary of the method: as §2
# Canis familiaris [22] = assay: Antihypertensive activity in unanesthetized renal hypertensive dogs measured as mean Blood Pressure at 100 mg per kg dose after peroral administration on day 2 (p<0.05); assay type: functional, Canis lupus familiaris; details: route oral; summary of the method: as §2
# Canis familiaris [23] = assay: Antihypertensive activity in unanesthetized renal hypertensive dogs measured as mean Blood Pressure at 100 mg per kg dose after peroral administration on day 4 ((p<0.05); assay type: functional, Canis lupus familiaris; details: route oral; summary of the method: as §2
# Canis familiaris [24] = assay: Antihypertensive activity in unanesthetized renal hypertensive dogs measured as mean Blood Pressure at 100 mg per kg dose after peroral administration on day 2((p<0.05); assay type: functional, Canis lupus familiaris; details: route oral; summary of the method: as §2
smiles,measurement,setting,value
O=C(O)c1ccc(NCc2ccccc2Cl)cn1,BP,Rattus norvegicus [1],>60 mmHg
COC(=O)c1ccc(NCc2ccc(F)cc2)cn1,BP,Rattus norvegicus [2],>60 mmHg
O=C(O)c1ccc(NCc2ccccc2)cn1,HR,Canis familiaris [3],52
same,HR,Canis familiaris [4],74
same,HR,Canis familiaris [5],61
same,HR,Canis familiaris [6],48
same,MBP,Canis familiaris [7],-32
same,MBP,Canis familiaris [8],-14
same,MBP,Canis familiaris [9],-13
same,MBP,Canis familiaris [10],-6
same,BP,Rattus norvegicus [11],>40 mmHg
same,BP,Rattus norvegicus [2],>80 mmHg
same,BP,Rattus norvegicus [12],>60 mmHg
O=C(Nc1ccc(C(=O)O)nc1)c1ccccc1,BP,Rattus norvegicus [1],>20 mmHg
CCCCS(=O)(=O)Nc1ccc(C(=O)O)nc1,BP,Rattus norvegicus [13],inactive
O=Cc1ccc(NCc2cccc(Cl)c2)cn1,BP,Rattus norvegicus [2],>20 mmHg
O=C(O)c1ccc(NCc2cccc(Oc3ccccc3)c2)cn1,BP,Rattus norvegicus [2],>20 mmHg
CCNC(=O)c1ccc(NCc2ccc(F)cc2)cn1,BP,Rattus norvegicus [14],inactive
O=C(O)c1ccc(NCC2CCCCC2)cn1,BP,Rattus norvegicus [15],>20 mmHg
O=C(O)c1ccc(NCc2cc(Cl)cc(Cl)c2)cn1,BP,Rattus norvegicus [2],>60 mmHg
O=C(O)c1ccc(Nc2ccccc2)cn1,BP,Rattus norvegicus [14],inactive
CN(Cc1cccc(Br)c1)c1ccc(C(=O)O)nc1,BP,Rattus norvegicus [2],>40 mmHg
CN(Cc1cccc(F)c1)c1ccc(C(=O)O)nc1,BP,Rattus norvegicus [2],>20 mmHg
O=C(O)c1ccc(NCc2ccc(Cl)c(Cl)c2)cn1,BP,Rattus norvegicus [2],<20 mmHg
O=C(O)c1ccc(NCc2ccc(C(F)(F)F)cc2)cn1,BP,Rattus norvegicus [2],>40 mmHg
CN(Cc1cccc(Cl)c1)c1ccc(CO)nc1,BP,Rattus norvegicus [2],>40 mmHg
CN(Cc1cccc(Cl)c1)c1ccc(C(N)=O)nc1,BP,Rattus norvegicus [12],<20 mmHg
Cc1cccc(CN(C)c2ccc(C(=O)O)nc2)c1,BP,Rattus norvegicus [2],>20 mmHg
Fc1ccc(CNc2ccc(C3N=NN=N3)nc2)cc1,BP,Rattus norvegicus [2],>60 mmHg
O=C(O)c1ccc(NS(=O)(=O)c2ccc(Cl)cc2)cn1,BP,Rattus norvegicus [13],inactive
O=C(O)c1ccc(NCc2ccccn2)cn1,BP,Rattus norvegicus [2],>20 mmHg
O=C(O)c1ccc(NCc2cccc(F)c2)cn1,Maximum change in heart rate,Canis familiaris [16],35
same,HR,Canis familiaris [5],78
same,HR,Canis familiaris [17],51
same,HR,Canis familiaris [18],44
same,MBP,Canis familiaris [7],-30
same,MBP,Canis familiaris [8],-46
same,MBP,Canis familiaris [19],-56
same,MBP,Canis familiaris [20],-51
same,BP,Rattus norvegicus [2],>60 mmHg
CCC(=O)N(Cc1cccc(Cl)c1)c1ccc(C(=O)O)nc1,BP,Rattus norvegicus [1],<20 mmHg
CCOC(=O)Nc1ccc(C(=O)OC)nc1,BP,Rattus norvegicus [13],inactive
NC(=O)c1ccc(NCc2ccc(F)cc2)cn1,BP,Rattus norvegicus [2],>40 mmHg
O=C(O)c1ccc(NCc2cccnc2)cn1,BP,Rattus norvegicus [1],<20 mmHg
COc1ccc(CNc2ccc(C(=O)O)nc2)cc1F,BP,Rattus norvegicus [2],>20 mmHg
CN(Cc1ccccc1)c1ccc(C(=O)O)nc1,BP,Rattus norvegicus [2],>40 mmHg
OCc1ccc(NCc2ccc(F)cc2)cn1,BP,Rattus norvegicus [2],>80 mmHg
O=C(O)c1ccc(NCc2ccc(F)cc2)cn1,Maximum change in heart rate,Canis familiaris [16],37
same,HR,Canis familiaris [21],60
same,HR,Canis familiaris [17],52
same,HR,Canis familiaris [6],41
same,MBP,Canis familiaris [7],-69
same,MBP,Canis familiaris [22],-41
same,MBP,Canis familiaris [19],-49
same,MBP,Canis familiaris [23],-48
same,BP,Rattus norvegicus [2],> 60 mmHg
same,BP,Rattus norvegicus [12],>60 mmHg
CN(Cc1ccc(Cl)c(Cl)c1)c1ccc(C(=O)O)nc1,BP,Rattus norvegicus [2],>60 mmHg
O=C(O)c1ccc(NCc2cccc(Cl)c2)cn1,Maximum change in heart rate,Canis familiaris [16],16
same,HR,Canis familiaris [5],11
same,HR,Canis familiaris [17],11
same,MBP,Canis familiaris [24],-9
same,MBP,Canis familiaris [7],-15
same,MBP,Canis familiaris [9],-4
same,BP,Rattus norvegicus [1],>60 mmHg
